Data: ChEMBL document CHEMBL1151428, “Capability of 11 antipneumococcal antibiotics to select for resistance by multistep and single-step methodologies” (2007)
In brackets after ≈: the same amount, converted by molar mass.

How the values were obtained:
Type in all cases: functional
[1] = tested on: Streptococcus pneumoniae; assay: Antimicrobial activity against drug-resistant Streptococcus pneumoniae isolate 3665 by NCCLS M7-A7 method
[2] = tested on: Streptococcus pneumoniae; assay: Antimicrobial activity against drug-resistant Streptococcus pneumoniae isolate 1077 after 29 passages with azithromycin measured after 10 antibiotic-free subculture by multi-step resistance selection technique
How it was run: (§1)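 Mutants selected by daily broth passage in subinhibitory drug in cation-adjusted Mueller-Hinton broth with 5% lysed horse blood. Stability was tested by 10 daily passages on blood agar without antibiotic, then macrodilution MIC.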

[3] = tested on: Streptococcus pneumoniae; assay: Antimicrobial activity against drug-resistant Streptococcus pneumoniae isolate 37 by NCCLS M7-A7 method
[4] = tested on: Streptococcus pneumoniae; assay: Antimicrobial activity against drug-resistant Streptococcus pneumoniae isolate 3665 after 26 passages with clarithromycin measured after 10 antibiotic-free subculture by multi-step resistance selection technique
[5] = tested on: Streptococcus pneumoniae; assay: Antimicrobial activity against drug-resistant Streptococcus pneumoniae isolate 24 by NCCLS M7-A7 method
[6] = tested on: Streptococcus pneumoniae; assay: Antimicrobial activity against drug-resistant Streptococcus pneumoniae isolate 24 after 14 passages with Telithromycin measured after 10 antibiotic-free subculture by multi-step resistance selection technique; how it was run: as §1
[7] = tested on: Streptococcus pneumoniae; assay: Antimicrobial activity against drug-resistant Streptococcus pneumoniae isolate 3243 after 33 passages with azithromycin measured after 10 antibiotic-free subculture by multi-step resistance selection technique; how it was run: as §1
[8] = tested on: Streptococcus pneumoniae; assay: Antimicrobial activity against drug-resistant Streptococcus pneumoniae isolate 3676 after 44 passages with clarithromycin measured after 10 antibiotic-free subculture by multi-step resistance selection technique
[9] = tested on: Streptococcus pneumoniae; assay: Antimicrobial activity against drug-resistant Streptococcus pneumoniae isolate 24 after 50 passages with moxifloxacin measured after 10 antibiotic-free subculture by multi-step resistance selection technique; how it was run: as §1
[10] = tested on: Streptococcus pneumoniae; assay: Antimicrobial activity against drug-resistant Streptococcus pneumoniae isolate 1076 by NCCLS M7-A7 method
[11] = tested on: Streptococcus pneumoniae; assay: Antimicrobial activity against drug-resistant Streptococcus pneumoniae isolate 2527 after 20 passages with azithromycin measured after 10 antibiotic-free subculture by multi-step resistance selection technique; how it was run: as §1
[12] = tested on: Streptococcus pneumoniae; assay: Antimicrobial activity against drug-resistant Streptococcus pneumoniae isolate 3243 after 29 passages with Telithromycin measured after 10 antibiotic-free subculture by multi-step resistance selection technique; how it was run: as §1
[13] = tested on: Streptococcus pneumoniae; assay: Antimicrobial activity against drug-resistant Streptococcus pneumoniae isolate 3009 after 19 passages with moxifloxacin measured after 10 antibiotic-free subculture by multi-step resistance selection technique; how it was run: as §1
[14] = tested on: Streptococcus pneumoniae; assay: Antimicrobial activity against drug-resistant Streptococcus pneumoniae isolate 3665 after 14 passages with Telithromycin measured after 10 antibiotic-free subculture by multi-step resistance selection technique
[15] = tested on: Streptococcus pneumoniae; assay: Antimicrobial activity against drug-resistant Streptococcus pneumoniae isolate 1635 after 49 passages with clarithromycin measured after 10 antibiotic-free subculture by multi-step resistance selection technique
[16] = tested on: Streptococcus pneumoniae; assay: Antimicrobial activity against drug-resistant Streptococcus pneumoniae isolate 3274 after 48 passages with Telithromycin measured after 10 antibiotic-free subculture by multi-step resistance selection technique; how it was run: as §1
[17] = tested on: Streptococcus pneumoniae; assay: Antimicrobial activity against drug-resistant Streptococcus pneumoniae isolate 3413 after 50 passages by multi-step resistance selection technique
How it was run: (§2)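 Daily serial passage in subinhibitory drug levels in 1 ml cation-adjusted Mueller-Hinton broth with 5% lysed horse blood; fresh broth for tigecycline. Each day, 10 μl were taken from the tube one to two dilutions below the MIC whose turbidity matched the growth control, and used to set the next MIC. MIC by macrodilution.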

[18] = tested on: Streptococcus pneumoniae; assay: Antimicrobial activity against drug-resistant Streptococcus pneumoniae isolate 37 after 50 passages by multi-step resistance selection technique
How it was run: (§3)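 Daily serial passage in broth at subinhibitory drug levels: 1 ml cation-adjusted Mueller-Hinton broth with 5% lysed horse blood; fresh broth for tigecycline. Each day 10 μl inoculum taken from the tube one to two dilutions below MIC matching growth-control turbidity, used to set next MIC.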

[19] = tested on: Streptococcus pneumoniae; assay: Antimicrobial activity against drug-resistant Streptococcus pneumoniae isolate 1076 after 14 passages with Telithromycin measured after 10 antibiotic-free subculture by multi-step resistance selection technique; how it was run: as §1
[20] = tested on: Streptococcus pneumoniae; assay: Antimicrobial activity against drug-resistant Streptococcus pneumoniae isolate 1635 after 14 passages with azithromycin measured after 10 antibiotic-free subculture by multi-step resistance selection technique; how it was run: as §1
[21] = tested on: Streptococcus pneumoniae; assay: Antimicrobial activity against drug-resistant Streptococcus pneumoniae isolate 1077 by NCCLS M7-A7 method
[22] = tested on: Streptococcus pneumoniae; assay: Antimicrobial activity against drug-resistant Streptococcus pneumoniae isolate 3665 after 50 passages by multi-step resistance selection technique
How it was run: as §3, with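 “MIC. Continued until ≥8-fold MIC rise, minimum 14, maximum 50 passages; MIC read by macrodilution.” for “MIC.”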

[23] = tested on: Streptococcus pneumoniae; assay: Antimicrobial activity against drug-resistant Streptococcus pneumoniae isolate 37 after 14 passages with Telithromycin measured after 10 antibiotic-free subculture by multi-step resistance selection technique
[24] = tested on: Streptococcus pneumoniae; assay: Antimicrobial activity against drug-resistant Streptococcus pneumoniae isolate 2527 after 50 passages by multi-step resistance selection technique
How it was run: as §2, with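 “MIC. […]” for “MIC.”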

[25] = tested on: Streptococcus pneumoniae; assay: Antimicrobial activity against drug-resistant Streptococcus pneumoniae isolate 3243 after 20 passages with moxifloxacin measured after 10 antibiotic-free subculture by multi-step resistance selection technique; how it was run: as §1
[26] = tested on: Streptococcus pneumoniae; assay: Antimicrobial activity against drug-resistant Streptococcus pneumoniae isolate 1076 after 50 passages by multi-step resistance selection technique
How it was run: as §2, with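 “MIC. […]” for “MIC.”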

[27] = tested on: Streptococcus pneumoniae; assay: Antimicrobial activity against drug-resistant Streptococcus pneumoniae isolate 1077 after 15 passages with Telithromycin measured after 10 antibiotic-free subculture by multi-step resistance selection technique; how it was run: as §1
[28] = tested on: Streptococcus pneumoniae; assay: Antimicrobial activity against drug-resistant Streptococcus pneumoniae isolate 3009 after 18 passages with levofloxacin measured after 10 antibiotic-free subculture by multi-step resistance selection technique; how it was run: as §1
[29] = tested on: Streptococcus pneumoniae; assay: Antimicrobial activity against drug-resistant Streptococcus pneumoniae isolate 1635 after 14 passages with clindamycin measured after 10 antibiotic-free subculture by multi-step resistance selection technique
[30] = tested on: Streptococcus pneumoniae; assay: Antimicrobial activity against drug-resistant Streptococcus pneumoniae isolate 3274 after 50 passages by multi-step resistance selection technique; how it was run: as §2
[31] = tested on: Streptococcus pneumoniae; assay: Antimicrobial activity against drug-resistant Streptococcus pneumoniae isolate 3009 after 25 passages with clarithromycin measured after 10 antibiotic-free subculture by multi-step resistance selection technique
[32] = tested on: Streptococcus pneumoniae; assay: Antimicrobial activity against drug-resistant Streptococcus pneumoniae isolate 3413 after 30 passages with Telithromycin measured after 10 antibiotic-free subculture by multi-step resistance selection technique; how it was run: as §1
[33] = tested on: Streptococcus pneumoniae; assay: Antimicrobial activity against drug-resistant Streptococcus pneumoniae isolate 3009 after 50 passages by multi-step resistance selection technique
How it was run: as §2, with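 “MIC. […]” for “MIC.”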

[34] = tested on: Streptococcus pneumoniae; assay: Antimicrobial activity against drug-resistant Streptococcus pneumoniae isolate 24 after 50 passages by multi-step resistance selection technique; how it was run: as §2
[35] = tested on: Streptococcus pneumoniae; assay: Antimicrobial activity against drug-resistant Streptococcus pneumoniae isolate 3413 by NCCLS M7-A7 method
[36] = tested on: Streptococcus pneumoniae; assay: Antimicrobial activity against drug-resistant Streptococcus pneumoniae isolate 3676 after 50 passages by multi-step resistance selection technique
How it was run: as §3, with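 “MIC. Continued until ≥8-fold MIC rise, minimum 14, maximum 50 passages; MIC read by macrodilution.” for “MIC.”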

[37] = tested on: Streptococcus pneumoniae; assay: Antimicrobial activity against drug-resistant Streptococcus pneumoniae isolate 3676 after 14 passages with Telithromycin measured after 10 antibiotic-free subculture by multi-step resistance selection technique
[38] = tested on: Streptococcus pneumoniae; assay: Antimicrobial activity against drug-resistant Streptococcus pneumoniae isolate 3009 by NCCLS M7-A7 method

| SMILES | MIC [1] | MIC [2] | MIC [3] | MIC [4] | MIC [5] | MIC [6] | MIC [7] | MIC [8] | MIC [9] | MIC [10] | MIC [11] | MIC [12] | MIC [13] | MIC [14] | MIC [15] | MIC [16] | MIC [17] | MIC [18] | MIC [19] | MIC [20] | also measured |
| --- | --- | --- | --- | --- | --- | --- | --- | --- | --- | --- | --- | --- | --- | --- | --- | --- | --- | --- | --- | --- | --- |
| CO/N=C(\C(=O)N[C@@H]1C(=O)N2C(C(=O)O)=C(CSc3nc(=O)c(O)nn3C)CS[C@H]12)c1csc(N)n1 [CEFTRIAXONE] | 0.06 µg/mL (≈ 0.108 µM) | 0.03 µg/mL (≈ 0.0541 µM) | 2 µg/mL (≈ 3.61 µM) | 0.03 µg/mL (≈ 0.0541 µM) | 1 µg/mL (≈ 1.8 µM) | 2 µg/mL (≈ 3.61 µM) | 0.125 µg/mL (≈ 0.225 µM) | 0.03 µg/mL (≈ 0.0541 µM) | 1 µg/mL (≈ 1.8 µM) | 0.016 µg/mL (≈ 0.0289 µM) | 2 µg/mL (≈ 3.61 µM) | 0.125 µg/mL (≈ 0.225 µM) | 0.03 µg/mL (≈ 0.0541 µM) | 0.06 µg/mL (≈ 0.108 µM) | 0.016 µg/mL (≈ 0.0289 µM) | 0.125 µg/mL (≈ 0.225 µM) | 1 µg/mL (≈ 1.8 µM) | 1 µg/mL (≈ 1.8 µM) | 0.03 µg/mL (≈ 0.0541 µM) | 0.016 µg/mL (≈ 0.0289 µM) | MIC [21]: 0.016 µg/mL (≈ 0.0289 µM); MIC [22]: 0.06 µg/mL (≈ 0.108 µM); MIC [23]: 2 µg/mL (≈ 3.61 µM); MIC [24]: 8 µg/mL (≈ 14.4 µM); MIC [25]: 0.06 µg/mL (≈ 0.108 µM); MIC [26]: 0.016 µg/mL (≈ 0.0289 µM); MIC [27]: 0.016 µg/mL (≈ 0.0289 µM); MIC [28]: 0.016 µg/mL (≈ 0.0289 µM); MIC [29]: 0.016 µg/mL (≈ 0.0289 µM); MIC [30]: 0.25 µg/mL (≈ 0.451 µM); MIC [31]: 0.016 µg/mL (≈ 0.0289 µM); MIC [32]: 2 µg/mL (≈ 3.61 µM); MIC [33]: 0.03 µg/mL (≈ 0.0541 µM); MIC [34]: 2 µg/mL (≈ 3.61 µM); MIC [35]: 1 µg/mL (≈ 1.8 µM); MIC [36]: 0.06 µg/mL (≈ 0.108 µM); MIC [37]: 0.06 µg/mL (≈ 0.108 µM); MIC [38]: 0.03 µg/mL (≈ 0.0541 µM) |
| CN(C)c1cc(NC(=O)CNC(C)(C)C)c(O)c2c1C[C@H]1C[C@H]3[C@H](N(C)C)C(O)=C(C(N)=O)C(=O)[C@@]3(O)C(O)=C1C2=O [TIGECYCLINE] | 0.016 µg/mL (≈ 0.0273 µM) | 0.03 µg/mL (≈ 0.0512 µM) | 0.016 µg/mL (≈ 0.0273 µM) | 0.03 µg/mL (≈ 0.0512 µM) | 0.03 µg/mL (≈ 0.0512 µM) | 0.03 µg/mL (≈ 0.0512 µM) | 0.06 µg/mL (≈ 0.102 µM) | 0.03 µg/mL (≈ 0.0512 µM) | 0.03 µg/mL (≈ 0.0512 µM) | 0.03 µg/mL (≈ 0.0512 µM) | 0.03 µg/mL (≈ 0.0512 µM) | 0.03 µg/mL (≈ 0.0512 µM) | 0.06 µg/mL (≈ 0.102 µM) | 0.03 µg/mL (≈ 0.0512 µM) | 0.016 µg/mL (≈ 0.0273 µM) | 0.03 µg/mL (≈ 0.0512 µM) | 0.03 µg/mL (≈ 0.0512 µM) | 0.016 µg/mL (≈ 0.0273 µM) | 0.03 µg/mL (≈ 0.0512 µM) | 0.03 µg/mL (≈ 0.0512 µM) | MIC [21]: 0.016 µg/mL (≈ 0.0273 µM); MIC [22]: 0.016 µg/mL (≈ 0.0273 µM); MIC [23]: 0.03 µg/mL (≈ 0.0512 µM); MIC [24]: 0.016 µg/mL (≈ 0.0273 µM); MIC [25]: 0.03 µg/mL (≈ 0.0512 µM); MIC [26]: 0.03 µg/mL (≈ 0.0512 µM); MIC [27]: 0.03 µg/mL (≈ 0.0512 µM); MIC [28]: 0.06 µg/mL (≈ 0.102 µM); MIC [29]: 0.03 µg/mL (≈ 0.0512 µM); MIC [30]: 0.03 µg/mL (≈ 0.0512 µM); MIC [31]: 0.03 µg/mL (≈ 0.0512 µM); MIC [32]: 0.03 µg/mL (≈ 0.0512 µM); MIC [33]: 0.016 µg/mL (≈ 0.0273 µM); MIC [34]: 0.03 µg/mL (≈ 0.0512 µM); MIC [35]: 0.016 µg/mL (≈ 0.0273 µM); MIC [36]: 0.016 µg/mL (≈ 0.0273 µM); MIC [37]: 0.03 µg/mL (≈ 0.0512 µM) |
